Test results taken from ChEMBL document CHEMBL4382232, “Grayanane Diterpenoid Glucosides from the Leaves of Rhododendron micranthum and Their Bioactivities Evaluation” (2018).
Active and inactive are the calls of the source. The rule behind the calls is not given here.

Columns and labels:
[1] = test system: Mus musculus; assay: Antinociceptive activity in Kunming mouse model of acetic-acid-induced writhing assessed as inhibition of writhing numbers at 0.2 mg/kg measured for 30 mins relative to control; assay type: functional; settings: 0.5 h
In short: (§1)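 Acetic-acid-induced writhing model in Kunming mice (10 per group); doses 0.2, 1.0 and 5.0 mg/kg; vehicle-treated and morphine positive-control groups; inhibition of writhing relative to vehicle; mean ± SEM; one-way ANOVA with Bonferroni test. Animal work approved by institutional ethics committee.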

[2] = test system: A549; assay: Cytotoxicity against human A549 cells at 40 uM after 48 hrs by MTT assay; assay type: functional, cell-based
[3] = test system: MCF7; assay: Cytotoxicity against human MCF7 cells at 40 uM after 48 hrs by MTT assay; assay type: functional, cell-based
[4] = test system: Mus musculus; assay: Antinociceptive activity in Kunming mouse model of acetic-acid-induced writhing assessed as inhibition of writhing numbers at 5 mg/kg measured for 30 mins relative to control; assay type: functional; settings: 0.5 h; in short: as §1
[5] = test system: SMMC-7721; assay: Cytotoxicity against human SMMC7721 cells at 40 uM after 48 hrs by MTT assay; assay type: functional, cell-based
[6] = test system: SW480; assay: Cytotoxicity against human SW480 cells at 40 uM after 48 hrs by MTT assay; assay type: functional, cell-based
[7] = test system: HL-60; assay: Cytotoxicity against human HL60 cells at 40 uM after 48 hrs by MTT assay; assay type: functional, cell-based
[8] = target: T1, Tyrosine-protein phosphatase non-receptor type 1 (Homo sapiens) (UniProt P18031); assay: Inhibition of recombinant human PTP1B at 40 uM using pNPP as substrate preincubated for 10 mins followed by substrate addition and measured after 30 mins at 5 mins time interval for 30 mins
T1 sequence (whole entry): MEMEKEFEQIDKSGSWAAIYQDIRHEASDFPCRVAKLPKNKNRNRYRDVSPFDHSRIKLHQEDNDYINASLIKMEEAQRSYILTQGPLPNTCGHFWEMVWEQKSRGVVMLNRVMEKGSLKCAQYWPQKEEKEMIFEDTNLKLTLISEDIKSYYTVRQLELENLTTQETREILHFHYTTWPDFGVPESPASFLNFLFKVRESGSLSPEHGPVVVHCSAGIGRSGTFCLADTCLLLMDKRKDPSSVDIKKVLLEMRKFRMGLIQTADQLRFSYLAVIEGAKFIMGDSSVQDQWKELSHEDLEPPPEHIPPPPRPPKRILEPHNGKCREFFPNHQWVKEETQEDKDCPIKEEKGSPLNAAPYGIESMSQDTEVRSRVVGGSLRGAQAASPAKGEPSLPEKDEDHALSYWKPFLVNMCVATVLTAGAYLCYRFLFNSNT

[9] = test system: Mus musculus; assay: Antinociceptive activity in Kunming mouse model of acetic-acid-induced writhing assessed as inhibition of writhing numbers at 1 mg/kg measured for 30 mins relative to control; assay type: functional; settings: 0.5 h; in short: as §1
[10] = test system: RAW264.7; assay: Anti-inflammatory activity in mouse RAW264.7 cells assessed as inhibition of LPS-induced NO production at 40 uM; assay type: functional, cell-based

inhibition [8]: inactive
SMILES: C=C1[C@H]2C[C@H](O[C@@H]3O[C@H](CO)[C@@H](O)[C@H](O)[C@H]3O)C(C)(C)[C@]2(O)CC[C@@]23C[C@@H](CC[C@@H]12)[C@](C)(O)C3
inhibition in vivo at 0.2 mg/kg [1]: 46.1%
Activity [2]: inactive
Activity [3]: inactive
inhibition in vivo at 5 mg/kg [4]: 82.3%
Activity [5]: inactive
Activity [6]: inactive
Activity [7]: inactive
inhibition in vivo at 1 mg/kg [9]: 58.7%
inhibition [10]: inactive
